Calls of active or inactive are those of the source. The rule behind the calls is not given here.
Columns and labels:
[1] = biological target: T1, 5-hydroxytryptamine receptor 2A (Homo sapiens, UniProt P28223); assay: Agonist activity at human 5-HT2A receptor expressed in HEK293 cells assessed as calcium flux by FLIPR assay; format: functional, cell-based
[2] = biological target: T2, 5-hydroxytryptamine receptor 2B (Homo sapiens, UniProt P41595); assay: Agonist activity at human 5-HT2B receptor expressed in HEK293 cells assessed as calcium flux at 10 uM by FLIPR assay; format: functional, cell-based
In short: (§1)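 Flp-In-293 cells stably expressing human 5-HT2A, 5-HT2B or 5-HT2C-INI, grown in DMEM with 10% dialyzed FBS, then plated for 24 h in 1% dialyzed FBS. Cells were loaded 1 h at 37 °C with calcium dye in Hepes-buffered HBSS, pH 7.40, containing 2.5 mM probenecid. FLIPR read 10 s baseline, then 120 s after drug addition.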

[3] = biological target: T1, 5-hydroxytryptamine receptor 2A; assay: Agonist activity at human 5-HT2A receptor expressed in HEK293 cells assessed as calcium flux by FLIPR assay relative to 5-HT; format: functional, cell-based
In short: (§2)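 Flp-In-293 cells stably expressing human 5-HT2A, 5-HT2B or 5-HT2C-INI; grown 24–48 h in DMEM/10% dialyzed FBS, plated on poly-L-Lys at 12000 cells/well in 1% dialyzed FBS for 24 h. Loaded 1 h at 37 °C with calcium dye in HBSS, 20 mM Hepes pH 7.40, 2.5 mM probenecid.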

[4] = biological target: T3, 5-hydroxytryptamine receptor 2C (Homo sapiens) (UniProt P28335); assay: Agonist activity at human 5-HT2C receptor expressed in HEK293 cells assessed as calcium flux by FLIPR assay relative to 5-HT; format: functional, cell-based; in short: as §2
T3 sequence (whole entry): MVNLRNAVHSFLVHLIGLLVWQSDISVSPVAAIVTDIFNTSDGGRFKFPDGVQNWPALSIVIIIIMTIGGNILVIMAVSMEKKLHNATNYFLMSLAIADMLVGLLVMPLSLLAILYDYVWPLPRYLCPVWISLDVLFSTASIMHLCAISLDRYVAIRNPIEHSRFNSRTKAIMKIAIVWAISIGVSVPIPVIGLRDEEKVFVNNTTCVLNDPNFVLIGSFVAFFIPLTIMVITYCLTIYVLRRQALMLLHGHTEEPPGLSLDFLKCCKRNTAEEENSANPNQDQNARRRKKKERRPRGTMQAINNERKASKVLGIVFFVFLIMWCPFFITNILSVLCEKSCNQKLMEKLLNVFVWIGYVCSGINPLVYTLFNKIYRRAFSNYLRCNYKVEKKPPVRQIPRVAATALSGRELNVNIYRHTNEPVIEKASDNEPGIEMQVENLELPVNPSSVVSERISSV

[5] = biological target: T4, 5-hydroxytryptamine receptor 2C (Homo sapiens, UniProt P28335); assay: Agonist activity at human 5-HT2C receptor expressed in HEK293 cells assessed as calcium flux by FLIPR assay; format: functional, cell-based
T4 sequence (P28335 whole entry): T3 sequence (whole entry)

Salmonella typhimurium [6] = assay: Mutagenic activity in Salmonella typhimurium TA1537 at 10 to 100 uM by ames test; format: toxicity, organism-based; conditions: salmonella enterica subsp. enterica serovar typhimurium
In short: (§3)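 Ames fluctuation test in Salmonella strains TA98, TA100, TA1535 and TA1537, with and without S9, at 10, 50 and 100 µM; scored negative or positive.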

[7] = Permeability from basolateral to apical side in human Caco2 cells at pH 7.4; format: ADME, cell-based; conditions: caco-2, pH 7.4
In short: (§4)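 Caco-2 monolayer permeability measured A–B and B–A in pH 7.4 buffer, reported as ×10−6 cm/s; A–B/B–A ratio derived from these.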

Salmonella typhimurium [8] = assay: Mutagenic activity in Salmonella typhimurium TA1535 at 10 to 100 uM by ames test in presence of S9 mixture; format: toxicity, organism-based; conditions: salmonella enterica subsp. enterica serovar typhimurium; in short: as §3
Salmonella typhimurium [9] = assay: Mutagenic activity in Salmonella typhimurium TA1535 at 10 to 100 uM by ames test; format: toxicity, organism-based; conditions: salmonella enterica subsp. enterica serovar typhimurium; in short: as §3
[10] = biological target: T2, 5-hydroxytryptamine receptor 2B; assay: Agonist activity at human 5-HT2B receptor expressed in HEK293 cells assessed as calcium flux by FLIPR assay relative to 5-HT; format: functional, cell-based; in short: as §2
Salmonella typhimurium [11] = assay: Mutagenic activity in Salmonella typhimurium TA1537 at 10 to 100 uM by ames test in presence of S9 mixture; format: toxicity, organism-based; conditions: salmonella enterica subsp. enterica serovar typhimurium; in short: as §3
Salmonella typhimurium [12] = assay: Mutagenic activity in Salmonella typhimurium TA100 at 10 to 100 uM by ames test in presence of S9 mixture; format: toxicity, organism-based; conditions: salmonella enterica subsp. enterica serovar typhimurium; in short: as §3
[13] = biological target: Voltage-gated inwardly rectifying potassium channel KCNH2 (Homo sapiens, UniProt Q12809); assay: Inhibition of human ERG channel expressed in CHO cells by patch clamp method; format: cell-based
Salmonella typhimurium [14] = assay: Mutagenic activity in Salmonella typhimurium TA98 at 10 to 100 uM by ames test in presence of S9 mixture; format: toxicity, organism-based; conditions: salmonella enterica subsp. enterica serovar typhimurium; in short: as §3
[15] = Permeability from apical to basolateral side in human Caco2 cells at pH 7.4; format: ADME, cell-based; conditions: caco-2, pH 7.4; in short: as §4
Salmonella typhimurium [16] = assay: Mutagenic activity in Salmonella typhimurium TA100 at 10 to 100 uM by ames test; format: toxicity, organism-based; conditions: salmonella enterica subsp. enterica serovar typhimurium; in short: as §3
[17] = Plasma protein binding in human at 10 uM; format: ADME, cell-free
In short: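 Human plasma protein binding determined at 10 µM compound, expressed as % bound.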

[18] = biological target: T1, 5-hydroxytryptamine receptor 2A; assay: Agonist activity at human 5-HT2A receptor expressed in HEK293 cells assessed as calcium flux at 10 uM by FLIPR assay; format: functional, cell-based; in short: as §1
Salmonella typhimurium [19] = assay: Mutagenic activity in Salmonella typhimurium TA98 at 10 to 100 uM by ames test; format: toxicity, organism-based; conditions: salmonella enterica subsp. enterica serovar typhimurium; in short: as §3
[20] = biological target: T2, 5-hydroxytryptamine receptor 2B; assay: Agonist activity at human 5-HT2B receptor expressed in HEK293 cells assessed as calcium flux by FLIPR assay; format: functional, cell-based
Liver microsome = assay: Metabolic stability in human liver microsomes; format: ADME
In short: (§5)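 Incubation with human or CD-1 mouse liver microsomes for 1 h; stability expressed as % parent compound remaining.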

Liver = assay: Metabolic stability in mouse liver microsomes; format: ADME; in short: as §5
[21] = biological target: T3, 5-hydroxytryptamine receptor 2C (Homo sapiens); assay: Agonist activity at human 5-HT2C receptor expressed in HEK293 cells assessed as calcium flux at 10 uM by FLIPR assay; format: functional, cell-based; in short: as §1
[22] = biological target: T2, 5-hydroxytryptamine receptor 2B; assay: Agonist activity at 5HT2B receptor (unknown origin) relative to control; in short: as §2

T2 sequence (P41595 whole entry): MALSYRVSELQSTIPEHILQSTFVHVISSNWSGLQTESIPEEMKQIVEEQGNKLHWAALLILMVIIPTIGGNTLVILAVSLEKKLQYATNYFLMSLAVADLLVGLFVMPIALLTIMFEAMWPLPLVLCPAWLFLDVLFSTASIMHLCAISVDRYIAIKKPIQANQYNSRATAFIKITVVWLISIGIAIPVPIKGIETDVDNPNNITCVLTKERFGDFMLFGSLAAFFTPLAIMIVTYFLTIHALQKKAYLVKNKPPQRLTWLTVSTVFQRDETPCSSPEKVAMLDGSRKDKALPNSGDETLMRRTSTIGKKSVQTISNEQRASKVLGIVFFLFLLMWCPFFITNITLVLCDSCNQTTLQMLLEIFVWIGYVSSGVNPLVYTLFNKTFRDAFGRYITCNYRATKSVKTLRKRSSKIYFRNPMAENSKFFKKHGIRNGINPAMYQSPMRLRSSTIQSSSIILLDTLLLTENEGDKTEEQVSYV
T1 sequence (P28223 whole entry): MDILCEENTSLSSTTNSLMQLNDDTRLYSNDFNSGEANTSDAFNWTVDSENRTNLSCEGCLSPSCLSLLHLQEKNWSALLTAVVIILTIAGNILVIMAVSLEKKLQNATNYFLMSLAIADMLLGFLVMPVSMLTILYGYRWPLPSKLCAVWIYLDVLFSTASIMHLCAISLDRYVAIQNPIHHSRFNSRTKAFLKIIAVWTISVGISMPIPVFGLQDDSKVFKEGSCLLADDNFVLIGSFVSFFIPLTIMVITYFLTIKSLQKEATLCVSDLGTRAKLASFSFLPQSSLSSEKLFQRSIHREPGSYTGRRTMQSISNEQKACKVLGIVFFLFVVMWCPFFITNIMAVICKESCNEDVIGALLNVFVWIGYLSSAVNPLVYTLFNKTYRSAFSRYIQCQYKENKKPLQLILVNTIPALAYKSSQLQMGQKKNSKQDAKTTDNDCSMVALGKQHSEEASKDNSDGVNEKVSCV
Chain of Voltage-gated inwardly rectifying potassium channel KCNH2 (Q12809 whole entry): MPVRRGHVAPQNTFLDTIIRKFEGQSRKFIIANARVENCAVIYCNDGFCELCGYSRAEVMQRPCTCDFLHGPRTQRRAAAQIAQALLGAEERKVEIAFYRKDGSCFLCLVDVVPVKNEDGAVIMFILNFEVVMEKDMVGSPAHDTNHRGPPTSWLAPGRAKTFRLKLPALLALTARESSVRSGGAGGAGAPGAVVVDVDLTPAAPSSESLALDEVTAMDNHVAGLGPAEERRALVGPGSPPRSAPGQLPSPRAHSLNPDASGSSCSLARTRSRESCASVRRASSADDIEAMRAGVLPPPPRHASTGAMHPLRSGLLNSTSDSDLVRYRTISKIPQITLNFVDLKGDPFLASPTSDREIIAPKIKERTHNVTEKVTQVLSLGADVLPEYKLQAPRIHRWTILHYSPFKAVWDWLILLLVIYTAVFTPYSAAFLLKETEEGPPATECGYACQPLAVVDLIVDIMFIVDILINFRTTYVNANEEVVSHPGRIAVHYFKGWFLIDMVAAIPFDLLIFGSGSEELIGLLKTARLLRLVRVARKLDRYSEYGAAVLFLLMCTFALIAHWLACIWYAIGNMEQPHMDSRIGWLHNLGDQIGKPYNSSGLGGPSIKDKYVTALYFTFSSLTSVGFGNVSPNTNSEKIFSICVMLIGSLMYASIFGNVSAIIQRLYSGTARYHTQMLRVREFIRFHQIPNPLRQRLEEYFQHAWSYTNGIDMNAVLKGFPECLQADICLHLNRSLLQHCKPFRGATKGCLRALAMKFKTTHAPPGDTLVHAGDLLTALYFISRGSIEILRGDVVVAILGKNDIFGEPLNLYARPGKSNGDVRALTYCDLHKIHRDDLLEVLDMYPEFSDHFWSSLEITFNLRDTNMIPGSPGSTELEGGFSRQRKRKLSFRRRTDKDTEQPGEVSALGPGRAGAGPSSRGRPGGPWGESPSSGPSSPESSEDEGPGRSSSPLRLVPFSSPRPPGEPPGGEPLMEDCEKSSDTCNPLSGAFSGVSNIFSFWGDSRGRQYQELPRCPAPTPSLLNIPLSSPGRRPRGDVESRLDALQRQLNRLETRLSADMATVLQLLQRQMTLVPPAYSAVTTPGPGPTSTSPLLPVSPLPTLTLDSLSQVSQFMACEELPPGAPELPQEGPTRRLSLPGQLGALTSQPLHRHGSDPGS

| SMILES | EC50 [1] | Activity [2] | Emax [4] | EC50 [5] | Emax [10] | Activity [18] | EC50 [20] | Activity [21] | also measured |
| --- | --- | --- | --- | --- | --- | --- | --- | --- | --- |
| C=CCOc1ccc(F)cc1[C@@H]1C[C@H]1CN | 697 nM | inactive | 87% | 157 nM | – | – | – | – | Emax [3]: 56% |
| C=C(F)COc1ccc(F)cc1[C@H]1C[C@@H]1CN | 1670 nM | inactive | 91% | 22 nM | – | – | – | – | – |
| C=CCOc1ccc(Cl)cc1[C@H]1C[C@@H]1CN.O=C(O)C(F)(F)F | – | – | 80% | 60 nM | 32% | inactive | 2.21 µM | – | Activity (Salmonella typhimurium [6]): Non-toxic; permeability [7]: 9.8 ×10⁻⁶ cm/s; Activity (Salmonella typhimurium [8]): Non-toxic; Activity (Salmonella typhimurium [9]): Non-toxic; Activity (Salmonella typhimurium [11]): Non-toxic; Activity (Salmonella typhimurium [12]): Non-toxic; IC50 [13]: 270 nM; Activity (Salmonella typhimurium [14]): Non-toxic; permeability [15]: 35.6 ×10⁻⁶ cm/s; Activity (Salmonella typhimurium [16]): Non-toxic; PPB [17]: 75%; Activity (Salmonella typhimurium [19]): Non-toxic; Stability (Liver microsome): 52%; Stability (Liver): 60% |
| C=C(C)COc1ccc(Cl)cc1[C@@H]1C[C@H]1CN | – | – | – | – | 39% | inactive | 6.09 µM | inactive | – |
| c1cc2c3c(c1)[C@H]1CCC[C@H]1N3CCNC2 | – | – | – | – | – | – | – | – | Emax [22]: 40% |
| C=C(F)COc1ccc(Cl)cc1[C@@H]1C[C@H]1CN | – | – | – | – | 33% | inactive | 6.88 µM | inactive | – |
